According to ChEMBL document CHEMBL1687909, “Design, synthesis, and biological evaluation of new cinnamic derivatives as antituberculosis agents” (J Med Chem, 2011):
Values after ≈ are worked out from the molar mass of the structure shown.

Key:
[1] = system: Mycobacterium tuberculosis; test: Antituberculosis activity against Mycobacterium tuberculosis MYC5165 harboring InhA mutant gene after 7 days by MTT assay; format: functional
How it was run: (§1)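 Colorimetric MTT microassay: serial 2-fold dilutions from DMSO stocks in Middlebrook 7H9 broth, bacterial suspension in 7H9 added. After 6 days, MTT (1 mg/mL) added; 1 day later solubilization buffer, OD 570 nm. MIC = lowest concentration inhibiting growth, untreated bacilli as growth control.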

[2] = system: Mycobacterium tuberculosis; test: Antituberculosis activity against Mycobacterium tuberculosis 1400 harboring KatG mutant gene after 7 days by MTT assay; format: functional; how it was run: as §1

| SMILES | MIC [1] [µM] | MIC [2] [µM] |
| --- | --- | --- |
| CC(C)=CCOc1ccc(/C=C/C(=O)NNC(=O)c2ccncc2)cc1 | 27 (≈ 9.49 µg/mL) | 68 (≈ 23.9 µg/mL) |
| CC(C)=CCOc1ccc(/C=C/c2nnc3c4ccccc4cnn23)cc1 | 0.2 (≈ 0.0713 µg/mL) | 0.4 (≈ 0.143 µg/mL) |
| COc1ccc(/C=C/C(=O)NNC(=O)c2ccncc2)cc1 | 16 (≈ 4.76 µg/mL) | 320 (≈ 95.1 µg/mL) |
| O=C(O)c1cn(C2CC2)c2cc(N3CCNCC3)c(F)cc2c1=O [CIPROFLOXACIN] | 5 (≈ 1.66 µg/mL) | 5 (≈ 1.66 µg/mL) |
| NNC(=O)c1ccncc1 [ISONIAZID] | 18 (≈ 2.47 µg/mL) | 729 (≈ 100 µg/mL) |
